In the library only some 3.5% were active in any assay of this set; here they are far more common.
MITF act – activators of MITF-driven TRPM1 promoter activity in SK-MEL-5 cells. SK-MEL-5 TRPM1-promoter luciferase, 24 h; % of positive control, neutral wells = 0. activation, % at 12.5 µM. hit rate 0.75% among 300,000;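 active = mean activation of at least 80% with every replicate also reaching 80%; inconclusive = mean reaches 80% but some replicate falls short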;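 also: 0% = neutral control wells and 100% = parthenolide positive control wells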
Wnt act – activates Wnt/beta-catenin signaling in a reporter cell assay; activator, plate reader; activation, % at 9.35 µM; hit rate 1.2% among 300,000; AID 743398; in the data active = activation above about 30%, passing the limit was not always enough; inconclusive = no clear call, values can overlap the other calls;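 also: 0% = neutral control wells and 100% = positive control wells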
ERAP1 HTS inh – inhibitors of human ERAP1 aminopeptidase. hit rate 0.15% among 340,000. inhibition, % at 10.7 µM. recombinant ERAP1, Leu-AMC fluorescence, 60 min. Q9NZ08;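 active = mean replicate inhibition of at least 30%, or all replicates individually reaching that 30% level; inactive = mean below 30% and not every replicate reaching it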;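 also: 0% = neutral control wells and 100% = L-leucinethiol positive control wells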
Target sequence (Q9NZ08 whole entry, looked up): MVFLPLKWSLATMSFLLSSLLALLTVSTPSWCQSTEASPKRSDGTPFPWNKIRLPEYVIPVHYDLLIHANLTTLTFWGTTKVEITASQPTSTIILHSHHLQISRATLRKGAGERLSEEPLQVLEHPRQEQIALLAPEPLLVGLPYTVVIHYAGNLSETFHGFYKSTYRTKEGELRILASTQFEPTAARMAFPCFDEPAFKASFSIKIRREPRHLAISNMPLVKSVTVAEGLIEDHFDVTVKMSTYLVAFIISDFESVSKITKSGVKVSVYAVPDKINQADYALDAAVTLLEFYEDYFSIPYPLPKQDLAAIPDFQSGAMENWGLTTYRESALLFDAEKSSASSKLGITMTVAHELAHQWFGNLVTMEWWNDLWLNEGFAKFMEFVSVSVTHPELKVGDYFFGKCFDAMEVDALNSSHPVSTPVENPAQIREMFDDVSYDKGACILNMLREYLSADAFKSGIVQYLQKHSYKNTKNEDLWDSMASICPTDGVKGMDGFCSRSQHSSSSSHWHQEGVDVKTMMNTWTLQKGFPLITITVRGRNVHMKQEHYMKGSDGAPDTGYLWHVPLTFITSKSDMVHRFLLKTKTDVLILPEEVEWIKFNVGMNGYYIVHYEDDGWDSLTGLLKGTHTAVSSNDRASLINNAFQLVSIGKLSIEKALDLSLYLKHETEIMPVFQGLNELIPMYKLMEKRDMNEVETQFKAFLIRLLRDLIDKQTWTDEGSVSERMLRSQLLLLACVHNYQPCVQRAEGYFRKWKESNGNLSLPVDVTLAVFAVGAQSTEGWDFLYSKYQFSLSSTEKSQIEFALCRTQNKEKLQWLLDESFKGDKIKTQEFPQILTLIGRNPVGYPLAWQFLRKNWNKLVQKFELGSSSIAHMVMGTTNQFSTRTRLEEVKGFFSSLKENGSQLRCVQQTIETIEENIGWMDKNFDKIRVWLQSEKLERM
Cneo AK release – Cryptococcus neoformans lysis via adenylate kinase release | C. neoformans lysis, adenylate kinase release luminescence, 4 h; normalised: neutral wells 0, clomiphene wells 100 | lysis activity, % at 15 µM | hit rate 0.2% among 360,000 | AID 651654;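 active = mean lysis activity across replicates of at least 80%, whatever share of replicates individually reach that level; inactive = mean lysis activity below 80%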
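Assay system: log-phase C. neoformans yeast / Quantity: yeast cell density of 5 × 10^6 cells/mL / Medium: fresh YPD growth medium / Compound: single dose / Timing: static 4 h at 37 °C with compound, 1 h detection / Measured by: adenylate kinase release luminescence / Read-out: lysis from increased AK signal / Benchmarks: Clomiphene as positive lysis control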
esBAF inh – SWI/SNF esBAF complex inhibition; mouse ES cells, Bmi1-luciferase knock-in reporter, 24 h; 100% = twice the neutral-well signal; reporter increase, % at 12.5 µM; hit rate 2% among 350,000; AID 602393; in the data active = activation above about 40%; inconclusive = no clear call, values can overlap the other calls;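 also: 0% = median of the plate's neutral control wells and 100% = double that signal; a rise in the Bmi1 reporter signal indicates esBAF inhibition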
Env fusion inh – HIV envelope-mediated fusion inhibition | inhibition, % at 12.3 µM | hit rate 1.1% among 360,000 | HeLa-JRFL Env/CEM21 cell fusion, luciferase;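 active = mean replicate inhibition score of at least 50 and every replicate individually at or above 50; inconclusive = only one of the two criteria met; inactive = mean below 50 and not all replicates reaching 50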;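 also: 0% = plate neutral controls and 100% = maraviroc near 300 nM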
An asterisk follows results filed as active; ? = inconclusive; · = no result given; [ ] = another dose, or the depositor's remark.

SMILES	MITF act	Wnt act	ERAP1 HTS inh	Cneo AK release	esBAF inh	Env fusion inh
COc1ccc(-c2csc(N(Cc3ccco3)C(=O)c3cccs3)n2)cc1	-3.4	40.5*	-2.1	-3.8	21.9	-2.5
CNC[C@@H]1OCCCC[C@H](C)Oc2ccc(NC(=O)NC(C)C)cc2C(=O)N([C@H](C)CO)C[C@H]1C	·	·	1.5	116.8*	·	17.4[16.7 µM]
N=c1cc(C2(O)CCCCC2)n2c(nc3ccccc32)s1	·	44.7*	·	-11.1	·	-271.2
C[C@@H]1CCCCO[C@@H](CN(C)C(=O)CCCN(C)C)[C@@H](C)CN([C@H](C)CO)C(=O)c2cc(NC(=O)c3ccncc3)ccc2O1	·	·	·	1.4	5.3	18.7[16.7 µM]
CCC(C)Sc1cc(-c2nc3cc(C)ccn3c2NC2CCCCC2)ccc1OC (centres undefined)	4.1	-13.0	-0.9	-3.4	1.4	7.1
CN1c2ccc(C#Cc3cccnc3)cc2[C@H]2[C@H](CCN2C(=O)C2CCCC2)[C@@H]1CO	·	·	-1.0	·	·	·
O=C(NCc1ccco1)c1ccc(C(=O)NCc2ccco2)cc1	1.6	0.1	1.4	·	·	-7.1
CO[C@H](C(=O)N(C)C[C@@H]1OCc2ccccc2-c2c(n(C)c3ccccc23)C(=O)N([C@H](C)CO)C[C@H]1C)c1ccccc1	·	·	·	·	7.2	-4.8[16.7 µM]
NC(Cc1ccc(C(F)(F)F)cc1)c1csc(NC(=O)Nc2ccccc2Cl)n1 (centres undefined)	·	0.5	-4.0	-0.9	-2.2	58.2*
Clc1ccc(-c2cc(CSc3ccccc3)on2)cc1	126.9*	-0.8	·	-5.8	21.8	·
COc1cccc2oc3ccc(C#Cc4ccccn4)cc3c(=O)c12	44.9	39.5*	0.1	-10.7	0.6	-140.9
O=C(Nc1ccc(F)c(Cl)c1)c1csc([C@H]2C[C@H](O)[C@@H](CO)O2)n1	·	40.3*	-1.3	-0.7	87.8*	-49.3
CC(=O)N1CC2(C1)[C@H](c1ccc(-c3ccc(C#N)cc3)cc1)[C@H](CO)N2C(=O)C1CC1	·	·	3.4	·	·	·
C[C@H]1CCCCO[C@H](CN(C)Cc2ccc(C(=O)O)cc2)[C@@H](C)CN([C@@H](C)CO)C(=O)c2cc(NC(=O)Nc3ccc(F)cc3)ccc2O1	·	·	-4.1	-1.9	-2.6	1.3[16.7 µM]
Cc1ccc(S(=O)(=O)N(C)C)cc1NC(=O)CCc1c[nH]c2ccccc12	6.4	-7.7	-0.7	·	·	10.5
Cc1cccc(C(=O)NC2CCCCCCC2)c1	73.1	14.7	-0.5	2.8	64.6*	-23.9
O=C(CCN1CCCCC1)N[C@H]1CC[C@H](CCn2cc(-c3ccccc3)nn2)O[C@@H]1CO	·	·	-1.5	2.7	-1.9	77.5*[16.7 µM]
Cc1nc2cc(NC(=O)c3ccc(Br)s3)ccc2s1	5.6	-3.1	-1.4	-5.2	70.3*	-228.7
C[C@@H]1CN([C@H](C)CO)C(=O)CCCn2cc(nn2)CO[C@@H]1CN(C)S(=O)(=O)c1ccc2c(c1)OCCCO2	·	·	-3.6	0.6	2.7	·
Cc1ccc(NC(=O)c2ccc(CSc3ccccn3)cc2)cc1	20.5	·	·	-1.6	50.1*	·
CCCCC[n+]1cccc2c3ccccc3ccc21	-10.6	-2.9	16.6	·	·	97.3*
Cn1c(=O)cc(OCCCC(=O)Nc2ccc3c(c2)OCCO3)c2ccccc21	-2.1	63.9*	·	-3.2	0.8	-8.6
COc1ccccc1NC(=O)Nc1nc(C(N)Cc2ccc(Cl)cc2)cs1 (centres undefined)	·	7.8	-3.7	0.3	-9.1	64.1*
CN(C)CCNc1ccc2ncn3c4ccc(O)cc4c(=O)c1c23	-82.3	3.4	33.3*	·	·	50.2
COc1ccc2c3c([nH]c2c1)[C@@H](CO)N(Cc1nccs1)CC31CN(C(=O)C2CC2)C1	·	·	1.0	·	·	·
SMILES	MITF act	Wnt act	ERAP1 HTS inh	Cneo AK release	esBAF inh	Env fusion inh
O=C(CSc1ccccc1)Nc1ccc2c(c1)OCCO2	50.1	33.3*	-1.3	-13.1	54.4*	-80.9
COCC(=O)N(C)C[C@@H]1Oc2ncc(C#CCC3CCCC3)cc2C(=O)N([C@H](C)CO)C[C@H]1C	·	·	5.0	87.3*	-24.1	2.9[16.7 µM]
C[C@@H]1CCCCO[C@H](CN(C)C(=O)Nc2ccc(F)cc2)[C@H](C)CN([C@@H](C)CO)C(=O)c2cc(NS(=O)(=O)c3ccc(Cl)cc3)ccc2O1	·	·	3.3	93.9*	6.3	-89.5[16.7 µM]
CCOC1=C2[C@H](c3ccc(CC)cc3)N(S(=O)(=O)c3ccc(C)cc3)C[C@H]2C(C#N)(C#N)C(C#N)(C#N)C1	·	-0.2	·	-5.9	-15.0	-90.8
COc1ccc(Cl)cc1C(=O)NNC(=S)NC(=O)c1cc(-c2ccccc2)nc2ccccc12	-6.6	·	·	-0.8	-12.8	72.7*
COc1ccccc1OCC(=O)NCC1CCCCC1	11.9	·	·	-1.6	·	0.1
COc1ccc2ccccc2c1CNC(C)c1ccccc1 (centres undefined)	-10.8	-0.1	-2.0	8.0	-13.2	16.6
C[C@@H]1CN([C@@H](C)CO)C(=O)c2cccc(NC(=O)c3ccncc3)c2O[C@@H]1CN(C)C(=O)Nc1ccc(C(F)(F)F)cc1	·	·	-0.8	3.7	-1.4	-18.3[16.7 µM]
COc1cccc(-c2cnc3c(c2)C(=O)N([C@@H](C)CO)C[C@@H](C)[C@H](CN(C)Cc2ccc(F)cc2)O3)c1	·	·	2.0	-8.7	-0.1	11.7[16.7 µM]
N#C[C@@H]1[C@@H](c2ccccc2)[C@@H](CO)N1C(=O)c1ccccc1F	·	·	1.3	51.9	-3.8	·
O=C(Nc1ccccc1)N[C@H]1CC[C@@H](CCn2cc(-c3ccccc3F)nn2)O[C@H]1CO	·	·	-0.9	·	·	·
CCN(CC)S(=O)(=O)c1ccc(O)c(NC(=O)COc2ccc(S(=O)(=O)N3CCOCC3)cc2)c1	5.0	43.7*	-2.0	1.2	-5.2	·
COc1cccc(/C=N/NC(=S)NC2CC3CCC2C3)c1OC (centres undefined)	·	-1.8	-0.2	·	5.1	8.1
COc1cccc(-c2ccc([C@H]3[C@H](CO)N4C(=O)CN(C(=O)C5CCCC5)C[C@@H]34)cc2)c1	·	·	2.9	·	·	2.6[16.7 µM]
Cc1ccc(C2(C)NC(=O)N(CC(=O)Nc3ccc(-c4nc5ccc(C)cc5s4)cc3)C2=O)cc1 (centres undefined)	59.0	37.6*	-0.9	-2.8	·	-81.1
NC(=O)CC(NC(=O)Cc1ccc(Br)cc1)c1ccc(N2CCC(Br)CC2)c([N+](=O)[O-])c1 (centres undefined)	-0.1	-5.5	1.1	-1.3	-6.0	63.0*
COc1ccc(C=NNc2nc3ccccc3s2)cc1	-7.6	-0.8	1.2	-3.1	-55.2	-201.2
CCCN(C)C[C@@H]1Oc2ncc(C#Cc3ccc(OC)cc3)cc2C(=O)N([C@@H](C)CO)C[C@@H]1C	·	·	1.1	34.4	-1.9	-4.6[16.7 µM]
O=C(NCc1ccccn1)c1cc(-c2ccccc2)nc2ccccc12	5.5	-1.1	-2.0	·	·	-21.5
COc1ccccc1NC(=O)C(=O)c1cn(CC(=O)N2CCCC2)c2ccccc12	32.7	9.0	-1.2	·	71.9*	-26.1
O=C(c1ccc(F)cc1)N1CC(=O)N2[C@H](C1)[C@@H](c1ccc(C3=CCCC3)cc1)[C@@H]2CO	·	·	1.6	·	·	·
